Reference: ChEMBL document CHEMBL3045697, “Acaricidal activity of clove bud oil compounds against Dermatophagoides farinae and Dermatophagoides pteronyssinus (Acari: Pyroglyphidae)” (2003)
Activity calls are given as the source filed them. The rule behind the calls is not given here.

Assays:
[1] = test system: Dermatophagoides pteronyssinus; test: Acaricidal activity against Dermatophagoides pteronyssinus assessed as mortality at 38.2 to 50.9 ug/cm2 after 24 to 72 hr by fabric disk assay relative to untreated control; type: functional, organism-based
In short: (§1)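 Contact bioassay: compound in 20 µL ethanol applied to 5 cm black cotton fabric disks, air-dried 30 s, then placed in Petri dishes with 25 adult mites (7-10 days old). Held at 25 ± 1 °C, 75% RH, in darkness. Controls received ethanol only. Triplicate; mean ± SE.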

Dermatophagoides farinae [2] = test: Acaricidal activity against Dermatophagoides farinae assessed as mortality at 50.9 ug/cm2 after 72 hr by fabric disk assay relative to untreated control; type: functional
In short: (§2)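 Test material in 20 µL ethanol is applied to a 5 cm black cotton fabric disk, and control disks get ethanol alone. After drying 30 s, each disk goes into a covered 5 cm Petri dish with 25 adult mites (7–10 days old), held at 25 ± 1 °C, 75% RH, in darkness. Mortality is scored at 24, 48 and 72 h under a 20× binocular microscope, dead meaning no appendage movement when prodded with a pin. Three replicates; mean ± SE reported.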

Dermatophagoides farinae [3] = test: Acaricidal activity against Dermatophagoides farinae assessed as mortality at 38.2 ug/cm2 after 48 hr by fabric disk assay relative to untreated control; type: functional; in short: as §2
Dermatophagoides farinae [4] = test: Acaricidal activity against Dermatophagoides farinae assessed as mortality at 50.9 ug/cm2 after 48 hr by fabric disk assay relative to untreated control; type: functional; in short: as §2
Dermatophagoides farinae [5] = test: Acaricidal activity against Dermatophagoides farinae assessed as mortality at 38.2 ug/cm2 after 24 hr by fabric disk assay relative to untreated control; type: functional; in short: as §2
Dermatophagoides farinae [6] = test: Acaricidal activity against Dermatophagoides farinae assessed as mortality at 50.9 ug/cm2 after 24 hr by fabric disk assay relative to untreated control; type: functional; in short: as §2
[7] = test system: Dermatophagoides pteronyssinus; test: Acaricidal activity against Dermatophagoides pteronyssinus after 24 hr by fabric disk assay; type: functional
Dermatophagoides farinae [8] = test: Acaricidal activity against Dermatophagoides farinae after 24 hr by fabric disk assay; type: functional
Dermatophagoides farinae [9] = test: Acaricidal activity against Dermatophagoides farinae assessed as mortality at 38.2 ug/cm2 after 72 hr by fabric disk assay relative to untreated control; type: functional; in short: as §2
[10] = test system: Dermatophagoides pteronyssinus; test: whole plant or invertebrate; type: functional; conditions: 24 h
[11] = test system: Dermatophagoides pteronyssinus; test: Acaricidal activity against Dermatophagoides pteronyssinus assessed as mortality at 15.9 to 19.1 ug/cm2 after 24 to 72 hr by fabric disk assay relative to untreated control; type: functional, organism-based; in short: as §1
Dermatophagoides farinae [12] = test: Acaricidal activity against Dermatophagoides farinae assessed as mortality at 15.9 ug/cm2 after 72 hr by fabric disk assay relative to untreated control; type: functional; in short: as §2
Dermatophagoides farinae [13] = test: Acaricidal activity against Dermatophagoides farinae assessed as mortality at 19.1 ug/cm2 after 72 hr by fabric disk assay relative to untreated control; type: functional; in short: as §2
Dermatophagoides farinae [14] = test: Acaricidal activity against Dermatophagoides farinae assessed as mortality at 15.9 ug/cm2 after 48 hr by fabric disk assay relative to untreated control; type: functional; in short: as §2
Dermatophagoides farinae [15] = test: Acaricidal activity against Dermatophagoides farinae assessed as mortality at 19.1 ug/cm2 after 48 hr by fabric disk assay relative to untreated control; type: functional; in short: as §2
[16] = test system: Dermatophagoides pteronyssinus; test: whole plant or invertebrate; type: functional; conditions: 24 h; remark: listed apart in the source
Dermatophagoides farinae [17] = test: whole plant or invertebrate; type: functional; conditions: 24 h
Dermatophagoides farinae [18] = test: whole plant or invertebrate; type: functional; conditions: 24 h; remark: listed apart in the source
Dermatophagoides farinae [19] = test: Acaricidal activity against Dermatophagoides farinae assessed as mortality at 15.9 ug/cm2 after 24 hr by fabric disk assay relative to untreated control; type: functional; in short: as §2
Dermatophagoides farinae [20] = test: Acaricidal activity against Dermatophagoides farinae assessed as mortality at 19.1 ug/cm2 after 24 hr by fabric disk assay relative to untreated control; type: functional; in short: as §2
[21] = test system: Dermatophagoides pteronyssinus; test: Acaricidal activity against Dermatophagoides pteronyssinus assessed as mortality at 6.4 to 8 ug/cm2 after 24 to 72 hr by fabric disk assay relative to untreated control; type: functional, organism-based; in short: as §2
Dermatophagoides farinae [22] = test: Acaricidal activity against Dermatophagoides farinae assessed as mortality at 6.4 ug/cm2 after 72 hr by fabric disk assay relative to untreated control; type: functional; in short: as §2
Dermatophagoides farinae [23] = test: Acaricidal activity against Dermatophagoides farinae assessed as mortality at 6.4 ug/cm2 after 48 hr by fabric disk assay relative to untreated control; type: functional; in short: as §2
Dermatophagoides farinae [24] = test: Acaricidal activity against Dermatophagoides farinae assessed as mortality at 8 ug/cm2 after 48 hr by fabric disk assay relative to untreated control; type: functional; in short: as §2
Dermatophagoides farinae [25] = test: Acaricidal activity against Dermatophagoides farinae assessed as mortality at 6.4 ug/cm2 after 24 hr by fabric disk assay relative to untreated control; type: functional; in short: as §2
Dermatophagoides farinae [26] = test: Acaricidal activity against Dermatophagoides farinae assessed as mortality at 8 ug/cm2 after 24 hr by fabric disk assay relative to untreated control; type: functional; in short: as §2
Dermatophagoides farinae [27] = test: Acaricidal activity against Dermatophagoides farinae assessed as mortality at 8 ug/cm2 after 72 hr by fabric disk assay relative to untreated control; type: functional; in short: as §2
Dermatophagoides farinae [28] = test: Acaricidal activity against Dermatophagoides farinae assessed as mortality at 9.6 ug/cm2 after 72 hr by fabric disk assay relative to untreated control; type: functional; in short: as §2
Dermatophagoides farinae [29] = test: Acaricidal activity against Dermatophagoides farinae assessed as mortality at 12.7 ug/cm2 after 72 hr by fabric disk assay relative to untreated control; type: functional; in short: as §2
Dermatophagoides farinae [30] = test: Acaricidal activity against Dermatophagoides farinae assessed as mortality at 9.6 ug/cm2 after 48 hr by fabric disk assay relative to untreated control; type: functional; in short: as §2
Dermatophagoides farinae [31] = test: Acaricidal activity against Dermatophagoides farinae assessed as mortality at 9.6 ug/cm2 after 24 hr by fabric disk assay relative to untreated control; type: functional; in short: as §2
[32] = test system: Dermatophagoides pteronyssinus; test: Acaricidal activity against Dermatophagoides pteronyssinus assessed as mortality at 9.6 to 12.7 ug/cm2 after 24 to 72 hr by fabric disk assay relative to untreated control; type: functional, organism-based; in short: as §1
Dermatophagoides farinae [33] = test: Acaricidal activity against Dermatophagoides farinae assessed as mortality at 12.7 ug/cm2 after 24 hr by fabric disk assay relative to untreated control; type: functional; in short: as §2
Dermatophagoides farinae [34] = test: Acaricidal activity against Dermatophagoides farinae assessed as mortality at 12.7 ug/cm2 after 48 hr by fabric disk assay relative to untreated control; type: functional; in short: as §2

| Compound | LD50 [7] [microg/cm2] | LD50 (Dermatophagoides farinae [8]) [microg/cm2] | mortality at 25.5 µg/cm2 [10] [%] | mortality at 25.5 µg/cm2 [16] [%] | mortality at 25.5 µg/cm2 (Dermatophagoides farinae [17]) [%] | mortality at 25.5 µg/cm2 (Dermatophagoides farinae [18]) [%] | Activity [21] | mortality at 6.4 µg/cm2 (Dermatophagoides farinae [22]) [%] | mortality at 6.4 µg/cm2 (Dermatophagoides farinae [23]) [%] | mortality at 8 µg/cm2 (Dermatophagoides farinae [24]) [%] | mortality at 6.4 µg/cm2 (Dermatophagoides farinae [25]) [%] | mortality at 8 µg/cm2 (Dermatophagoides farinae [26]) [%] | mortality at 8 µg/cm2 (Dermatophagoides farinae [27]) [%] | other results |
| --- | --- | --- | --- | --- | --- | --- | --- | --- | --- | --- | --- | --- | --- | --- |
| CCN(CC)C(=O)c1cccc(C)c1 [DIETHYLTOLUAMIDE] | 17.98 | 37.59 | – | – | – | – | – | – | – | – | – | – | – | Activity [1]: Active; mortality at 50.9 µg/cm2 (Dermatophagoides farinae [2]): 85%; mortality at 38.2 µg/cm2 (Dermatophagoides farinae [3]): 41%; mortality at 50.9 µg/cm2 (Dermatophagoides farinae [4]): 83%; mortality at 38.2 µg/cm2 (Dermatophagoides farinae [5]): 41%; mortality at 50.9 µg/cm2 (Dermatophagoides farinae [6]): 79%; mortality at 38.2 µg/cm2 (Dermatophagoides farinae [9]): 41% |
| C=CCc1ccc(OC(C)=O)c(OC)c1 [EUGENYL ACETATE] | 5.41 | 14.16 | 17 | 100 | 12 | 100 | – | – | – | – | – | – | – | Activity [11]: Active; mortality at 15.9 µg/cm2 (Dermatophagoides farinae [12]): 65%; mortality at 19.1 µg/cm2 (Dermatophagoides farinae [13]): 88%; mortality at 15.9 µg/cm2 (Dermatophagoides farinae [14]): 65%; mortality at 19.1 µg/cm2 (Dermatophagoides farinae [15]): 88%; mortality at 15.9 µg/cm2 (Dermatophagoides farinae [19]): 65%; mortality at 19.1 µg/cm2 (Dermatophagoides farinae [20]): 88% |
| C=CCc1ccc(O)c(OC)c1 [EUGENOL] | 3.71 | 5.47 | 21 | 100 | 11 | 100 | Active | 50 | 50 | 85 | 50 | 85 | 85 | – |
| CC=Cc1ccc(O)c(OC)c1 (mixture of isomers) [CIS/TRANS-ISOEUGENOL] | 1.55 | 5.17 | – | – | – | – | Active | 66 | 66 | 92 | 66 | 92 | 92 | – |
| O=C(OCc1ccccc1)c1ccccc1 [BENZYL BENZOATE] | 6.59 | 9.22 | – | – | – | – | – | – | – | – | – | – | – | mortality at 9.6 µg/cm2 (Dermatophagoides farinae [28]): 47%; mortality at 12.7 µg/cm2 (Dermatophagoides farinae [29]): 96%; mortality at 9.6 µg/cm2 (Dermatophagoides farinae [30]): 47%; mortality at 9.6 µg/cm2 (Dermatophagoides farinae [31]): 47%; Activity [32]: Active; mortality at 12.7 µg/cm2 (Dermatophagoides farinae [33]): 85%; mortality at 12.7 µg/cm2 (Dermatophagoides farinae [34]): 96% |
| C/C=C\c1ccc(O)c(OC)c1 [ISOEUGENOL] | – | – | 32 | 100 | 21 | 100 | – | – | – | – | – | – | – | – |
